# Screens deposited in PubChem by several laboratories.
# In the library only some 2.1% were active in any assay of this set; here they are far more common.
# SUMO1-SIM PPI: SUMO1-SIM interaction modulation. P63165. SUMO1 binding to a labelled peptide, TR-FRET, 1 h. inhibition, % at 20 µM. 0.33% of 360,000 active. AID 602429; in the data active = inhibition above about 37%
# GRK2 aptamer HTS: blocks RNA aptamer binding to human GRK2. 0.59% of 330,000 active. AID 488847. inhibition of aptamer binding, % at 10 µM. bead flow cytometry, FAM-aptamer displacement from GRK2;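 active = inhibition of aptamer binding above 40%, roughly 3 SD of noise, on plates passing a quality check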;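 also: median bead fluorescence of bound FAM aptamer so fluorescent compounds give negative values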
# DNMT1 inh: inhibitors of human DNMT1 | P26358 | DNMT1 molecular beacon, Hinp1I cleavage, fluorescence | inhibition (reported as % activation of signal), % at 10 µM | 0.83% of 360,000 active | AID 588458; in the data active = inhibition above about 50%
# STEP inh: STEP (human) phosphatase inhibition. P54829. recombinant STEP, OMFP fluorogenic substrate, fluorescence. inhibition, % at 20 µM. 0.25% of 360,000 active. AID 588621;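 active = inhibition at 20 µM, scaled per plate between control wells, above about 37%, limit read from the data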;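 also: 0% = DMSO with enzyme and substrate and 100% = substrate only without enzyme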
#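 System: STEP phosphatase, cell-free reaction; Buffer or medium: Bis-Tris pH 6.0 buffer with DTT, detergent; Incubation: 20 min at room temperature, dark; Measured by: fluorescence, 480/540 nm.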
# Scp-1 inhibitor: Scp-1 (human) phosphatase inhibition; AID 493091; 0.88% of 340,000 active; inhibition, % at 20 µM; Recombinant Scp1, phosphopeptide, malachite green phosphate absorbance;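 active = inhibition above about 50% at 20 µM, limit read from the data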;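 also: plate controls were DMSO wells with enzyme for no effect and wells lacking enzyme for full effect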
#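 Incubation: 45 min enzyme reaction at room temperature / System: truncated SCP-1 phosphatase (76-261aa) / Reagent: Phospho 17-mer peptide substrate / Buffer or medium: Acidic Tris acetate buffer with magnesium and detergent / Signal: absorbance at 630 nm / Doses: one concentration, 20 µM, with 1.0% DMSO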
# LMPTP block: blocks human LMPTP phosphatase; P24666; recombinant LMPTP-A, OMFP fluorogenic substrate, fluorescence intensity; inhibition, % at 20 µM; 0.22% of 360,000 active; AID 651560;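 active = compounds that cut the enzyme signal by at least half of the control window in the single-dose screen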;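 also: plate controls were DMSO wells with enzyme plus substrate for no effect and substrate without enzyme for full effect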
#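 Test system – LMPTP-A enzyme · Amount – LMPTP-A at 0.625 nM final in the reaction · Buffer or medium – Bis-Tris pH 6.0, DTT, detergent · Reagent – OMFP 400 µM · Doses – single 20 µM dose · Schedule – reaction 50 min, room temperature, dark · Detection – fluorescence intensity of OMFP turnover product · Evaluation – percent inhibition versus substrate-only and uninhibited controls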
# Beacon interf DR: shows spectral interference in the DNMT1 beacon assay | shares compounds with DNMT1 inh | molecular beacon fluorescence, spectral interference counter-screen | IC50, µM | 200 tested, under 10 active; call rule not given here
# DNMT1 confirm: confirmation of human DNMT1 inhibitors | shares compounds with DNMT1 inh | DNMT1 molecular beacon HinP1I cleavage, fluorescence | inhibition, % at 10 µM | 8% of 2,300 active;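 active = average inhibition of at least 30% in the single-concentration confirmation test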
# DNMT1 interf: shows spectral interference in the DNMT1 beacon assay; shares compounds with DNMT1 inh; DNMT1 molecular beacon spectral interference counterscreen, fluorescence 485/520; activation (fluorescence interference), % at 10 µM; 1% of 2,300 active; AID 602387;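 active = activation of at least 30% at 10 µM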;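 also: DNMT1 catalytic domain with a HinP1I cleavage step and a FAM/dabcyl DNA beacon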
# The depositor's hits bear a star; . = not tested or not shown.
SMILES,SUMO1-SIM PPI,GRK2 aptamer HTS,DNMT1 inh,STEP inh,Scp-1 inhibitor,LMPTP block,DNMT1 confirm,DNMT1 interf,others
Nc1c(C(=O)C2CC2)sc2nc(-c3cccs3)cc(C(F)(F)F)c12,-6,0,68*,-48,-7,-3,12,34*,
COc1ccc(S(=O)(=O)NCc2ccc3c(c2)OCO3)cc1OC,1,0,-1,0,-7,-1,.,.,
Cc1cc(C)cc(-n2nnnc2SCC(=O)N2CCOCC2)c1,4,3,79*,1,1,0,0,4,
COc1ccc(Cn2c(-c3ccc(C)cc3)nc3c(c(=O)c4ccccc4n3C)c2=O)cc1,5,0,83*,2,2,11,2,4,
N#CC1=C(N)OC2=C(C(=O)CCC2)C1c1ccncc1 (stereo not given),1,7,75*,-2,-6,0,5,0,
Cc1cc(C(=O)C(C)Cl)c(C)n1Cc1ccco1 (stereo not given),2,0,65*,0,0,2,1,-1,
Cc1ccc2nc(-c3ccco3)c(CC(C)(C)C)n2c1,-4,.,4,-2,.,0,.,.,
O=S1(=O)N[C@@H](Cc2ccccc2)COc2cccc(N3CCN(Cc4ccccc4F)CC3)c21,-3,.,.,.,.,1,.,.,
Cc1nn(-c2ccccc2)c2nc(-c3ccco3)cc(C(=O)O)c12,29,7,61*,-3,13,0,2,-1,
CNS(=O)(=O)c1ccc(CNC[C@H]2O[C@@H](n3ccc(N)nc3=O)[C@H](O)[C@@H]2O)cc1,3,.,4,-2,.,-1,.,.,
CC1(NC(=O)CCc2nc3sc4c(c3c(=O)[nH]2)CCCC4)CCS(=O)(=O)C1 (stereo not given),12,14,54*,4,.,18,6,-4,
Cc1c(Br)c(C(=O)N2CCc3ccccc32)nn1C,2,0,9,-1,-3,0,.,.,
CC(=NNC(=O)COc1cccc(C)c1)c1cccnc1,-1,0,80*,-2,-6,-1,1,1,
CC1(C(=O)NS(=O)(=O)c2cccc(F)c2)CCN1C(=O)CCC1CCCC1 (stereo not given),1,.,0,2,.,0,.,.,
CCCN(CC(=O)Nc1ccccc1OC)C(=O)c1ccc(S(=O)(=O)Nc2ccccc2OC)cc1,-7,.,-1,-3,-2,0,.,.,
CCOc1ccc2nc(NC(=O)CN3CCN(C)CC3)sc2c1,0,2,73*,0,5,3,3,5,
NC1=NC(=O)C(=Cc2ccccc2)S1,-26,.,-5,2,2,0,.,.,
CCc1nnc(NC(=O)CSc2nc(-c3ccccc3)cc(-c3ccc(F)cc3)c2C#N)s1,-13,4,52*,3,7,2,0,1,
Cc1ccccc1-c1cnc(C(O)c2c(C)ccc3ccccc23)[nH]1 (stereo not given),-2,.,-4,-3,.,-2,.,.,
CC1CCCN(CCCNC(=O)C2CCC(CNS(=O)(=O)c3cccc4nsnc34)CC2)C1 (stereo not given),-30,0,50*,-3,1,0,4,2,
CC(=O)Nc1cccc(-c2cn3ccccc3n2)c1,1,0,1,2,-3,2,.,.,
C=CCn1c(=NC(=O)C2CCCCC2)sc2cc(NC(C)=O)ccc21,-7,0,51*,1,-13,0,0,-3,
Cc1ccccc1CC(=O)N1CCC(CCC(=O)NC2CC2)CC1,6,.,4,-2,.,-1,.,.,
Oc1ccc(-c2cn3ccccc3n2)cc1,-2,1,153*,1,0,-1,5,2,
Cc1ccc(-c2cc(C(F)(F)F)c(C#N)c(=O)[nH]2)cc1,7,1,0,-1,-4,-1,.,.,
